Converted amounts (≈) assume the structure as drawn. The source made the active and inactive calls. The calls are words filed in the database; no cut-off is given here.
Assays:
NCI-H226 = test: Cytotoxicity against human NCI-H226 cells assessed as growth inhibition at 10 uM after 48 hrs by SRB assay; type: functional; details: NCI-H226, 48 h, read-out: GI
Method in brief: (§1)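 NCI-60 one-dose primary screen run by the NCI Drug Evaluation Branch across the full 60-line panel. Single high-dose treatment with 48 h continuous drug exposure. Cell growth estimated by sulforhodamine B protein staining. Results given as percent growth of treated cells and expressed as percentage growth inhibition.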

[1] = Cytotoxicity against human UO31 cells assessed as growth inhibition at 10 uM after 48 hrs by SRB assay; type: functional; details: UO-31, 48 h, read-out: GI; method in brief: as §1
[2] = Cytotoxicity against human Hs578T cells assessed as growth inhibition at 10 uM after 48 hrs by SRB assay; type: functional; details: Hs-578T, read-out: GI; method in brief: as §1
K562 = test: Cytotoxicity against human K562 cells assessed as growth inhibition at 10 uM after 48 hrs by SRB assay; type: functional; details: K562, 48 h, read-out: GI; method in brief: as §1
Bacillus spizizenii [3] = test: Antibacterial activity against Bacillus subtilis ATCC 6633 assessed as growth inhibition after 48 hrs by two-fold serial dilution assay; type: functional; details: ATCC 6633, 48 h
Method in brief: (§2)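 Twofold serial broth dilution run on compounds giving inhibition zones of 13 mm or more. Organisms pre-grown in suitable broth at 37 °C, 24 h for bacteria and 48 h for fungi. Dilution series 200, 100, 50, 25, 12.5, 6.25. Each 5 mL tube inoculated with 0.1 mL and incubated 37 °C for 48 h. Tubes scored for presence or absence of growth.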

PC-3 = test: Cytotoxicity against human PC3 cells assessed as growth inhibition at 10 uM after 48 hrs by SRB assay; type: functional; details: PC-3, 48 h, read-out: GI; method in brief: as §1
Escherichia coli [4] = test: Bactericidal activity against Escherichia coli ATCC 25922 after 18 hrs; type: functional; details: ATCC 25922, 18 h
Method in brief: (§3)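 Continuation of the broth-dilution MIC test. A loopful from each tube without visible growth spread on a quarter of a Mueller-Hinton agar plate and incubated 18 h. Lowest concentration giving no growth on subculture taken as the MBC.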

HCT-116 = test: Cytotoxicity against human HCT116 cells assessed as growth inhibition at 10 uM after 48 hrs by SRB assay; type: functional; details: HCT-116, 48 h, read-out: GI; method in brief: as §1
Staphylococcus aureus [5] = test: Antibacterial activity against Staphylococcus aureus ATCC 6538 assessed as growth inhibition at 1 mg/mL after 24 hrs by agar-cup diffusion method; type: functional; details: ATCC 6538, 24 h, read-out: DIZ
Method in brief: (§4)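 Agar-cup diffusion: 1 mL of 6 h broth culture seeded per 100 mL molten sterile agar at 45 °C and poured into plates. 8 mm cups cut, each filled with 0.1 mL of 1 mg/mL test solution. Incubated 37 °C for 24 h, 48 h for C. albicans. DMSO control per organism. Inhibition zone diameter in mm, mean of three measurements.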

Staphylococcus aureus [6] = test: Antibacterial activity against Staphylococcus aureus ATCC 6538 assessed as growth inhibition after 48 hrs by two-fold serial dilution assay; type: functional; details: ATCC 6538, 48 h; method in brief: as §2
SK-MEL-5 = test: Cytotoxicity against human SK-MEL-5 cells assessed as growth inhibition at 10 uM after 48 hrs by SRB assay; type: functional; details: SK-MEL-5, 48 h, read-out: GI; method in brief: as §1
Aspergillus niger = test: Antifungal activity against Aspergillus niger assessed as growth inhibition at 1 mg/mL after 24 hrs by agar-cup diffusion method; type: functional, organism-based; method in brief: as §4
CCRF-CEM = test: Cytotoxicity against human CCRF-CEM cells assessed as growth inhibition at 10 uM after 48 hrs by SRB assay; type: functional; details: read-out: GI; method in brief: as §1
MCF7 = test: Cytotoxicity against human MCF7 cells assessed as growth inhibition at 10 uM after 48 hrs by SRB assay; type: functional; details: MCF7, 48 h, read-out: GI; method in brief: as §1
UACC-62 = test: Cytotoxicity against human UACC62 cells assessed as growth inhibition at 10 uM after 48 hrs by SRB assay; type: functional; details: UACC-62, 48 h, read-out: GI; method in brief: as §1
T47D = test: Cytotoxicity against human T47D cells assessed as growth inhibition at 10 uM after 48 hrs by SRB assay; type: functional; details: read-out: GI; method in brief: as §1
Pseudomonas aeruginosa [7] = test: Antibacterial activity against Pseudomonas aeruginosa ATCC 27853 assessed as growth inhibition after 48 hrs by two-fold serial dilution assay; type: functional; details: ATCC 27853, 48 h; method in brief: as §2
SK-MEL-2 = test: Cytotoxicity against human SK-MEL-2 cells assessed as growth inhibition at 10 uM after 48 hrs by SRB assay; type: functional; details: SK-MEL-2, 48 h, read-out: GI; method in brief: as §1
SNB-75 = test: Cytotoxicity against human SNB75 cells assessed as growth inhibition at 10 uM after 48 hrs by SRB assay; type: functional; details: SNB-75, 48 h, read-out: GI; method in brief: as §1
MDA-MB-468 = test: Cytotoxicity against human MDA-MB-468 cells assessed as growth inhibition at 10 uM after 48 hrs by SRB assay; type: functional; details: MDA-MB-468, 48 h, read-out: GI; method in brief: as §1
Escherichia coli [8] = test: Antibacterial activity against Escherichia coli ATCC 25922 assessed as growth inhibition after 48 hrs by two-fold serial dilution assay; type: functional; details: ATCC 25922, 48 h; method in brief: as §2
Pseudomonas aeruginosa [9] = test: Antibacterial activity against Pseudomonas aeruginosa ATCC 27853 assessed as growth inhibition at 1 mg/mL after 24 hrs by agar-cup diffusion method; type: functional; details: ATCC 27853, 24 h, read-out: DIZ; method in brief: as §4
Staphylococcus aureus [10] = test: Bactericidal activity against Staphylococcus aureus ATCC 6538 after 18 hrs; type: functional; details: ATCC 6538, 18 h; method in brief: as §3
HCC 2998 = test: Cytotoxicity against human HCC2998 cells assessed as growth inhibition at 10 uM after 48 hrs by SRB assay; type: functional; details: HCC 2998, 48 h, read-out: GI; method in brief: as §1
U-251 = test: Cytotoxicity against human U251 cells assessed as growth inhibition at 10 uM after 48 hrs by SRB assay; type: functional; details: U-251, 48 h, read-out: GI; method in brief: as §1
IGROV-1 = test: Cytotoxicity against human IGROV1 cells assessed as growth inhibition at 10 uM after 48 hrs by SRB assay; type: functional; details: IGROV-1, 48 h, read-out: GI; method in brief: as §1
Bacillus spizizenii [11] = test: Antibacterial activity against Bacillus subtilis ATCC 6633 assessed as growth inhibition at 1 mg/mL after 24 hrs by agar-cup diffusion method; type: functional; details: ATCC 6633, 24 h, read-out: DIZ; method in brief: as §4
HCT-15 = test: Cytotoxicity against human HCT15 cells assessed as growth inhibition at 10 uM after 48 hrs by SRB assay; type: functional; details: HCT-15, 48 h, read-out: GI; method in brief: as §1
NCI-H522 = test: Cytotoxicity against human NCI-H522 cells assessed as growth inhibition at 10 uM after 48 hrs by SRB assay; type: functional; details: NCI-H522, 48 h, read-out: GI; method in brief: as §1
RPMI-8226 = test: Cytotoxicity against human RPMI8226 cells assessed as growth inhibition at 10 uM after 48 hrs by SRB assay; type: functional; details: RPMI-8226, 48 h, read-out: GI; method in brief: as §1
Pseudomonas aeruginosa [12] = test: Bactericidal activity against Pseudomonas aeruginosa ATCC 27853 after 18 hrs; type: functional; details: ATCC 27853, 18 h; method in brief: as §3
A498 = test: Cytotoxicity against human A498 cells assessed as growth inhibition at 10 uM after 48 hrs by SRB assay; type: functional; details: A498, 48 h, read-out: GI; method in brief: as §1

Row | MIC (Bacillus spizizenii [3]) | MIC (Staphylococcus aureus [6]) | MIC (Escherichia coli [8]) | SMILES | inhibition of growth at 10 µM (NCI-H226) | inhibition of growth at 10 µM [1] | inhibition of growth at 10 µM [2] | inhibition of growth at 10 µM (K562) | inhibition of growth at 10 µM (PC-3) | MBC (Escherichia coli [4]) | inhibition of growth at 10 µM (HCT-116) | zone of inhibition at 1000 µg/mL (Staphylococcus aureus [5]) | inhibition of growth at 10 µM (SK-MEL-5) | growth inhibition (GI) (Aspergillus niger) | inhibition of growth at 10 µM (CCRF-CEM) | inhibition of growth at 10 µM (MCF7) | inhibition of growth at 10 µM (UACC-62) | inhibition of growth at 10 µM (T47D) | inhibition of growth at 10 µM (SK-MEL-2) | inhibition of growth at 10 µM (SNB-75) | inhibition of growth at 10 µM (MDA-MB-468) | further results
1 | 12.5 µg/mL (≈ 38.4 µM) | 6.25 µg/mL (≈ 19.2 µM) | 12.5 µg/mL (≈ 38.4 µM) | Cc1nc(NC(=S)Nc2ccc(F)cc2)sc1C(=O)NN | 5.35% | 11% | 2.23% | < 10% | 2.36% | 12.5 µg/mL (≈ 38.4 µM) | 7.87% | > 13 mm | 5.01% | inactive | < 10% | < 10% | 10.8% | 2.52% | 30% | 7.19% | 5.5% | MIC (Pseudomonas aeruginosa [7]): 50 µg/mL (≈ 154 µM); zone of inhibition at 1000 µg/mL (Pseudomonas aeruginosa [9]): > 13 mm; MBC (Staphylococcus aureus [10]): 6.25 µg/mL (≈ 19.2 µM); inhibition of growth at 10 µM (HCC 2998): 10.5%; inhibition of growth at 10 µM (U-251): 5.41%; inhibition of growth at 10 µM (IGROV-1): 6.51%; zone of inhibition at 1000 µg/mL (Bacillus spizizenii [11]): > 13 mm; inhibition of growth at 10 µM (HCT-15): < 10%; inhibition of growth at 10 µM (NCI-H522): < 10%; inhibition of growth at 10 µM (RPMI-8226): < 10%; MBC (Pseudomonas aeruginosa [12]): 50 µg/mL (≈ 154 µM); inhibition of growth at 10 µM (A498): < 10%
2 | 25 µg/mL (≈ 65.7 µM) | 6.25 µg/mL (≈ 16.4 µM) | 12.5 µg/mL (≈ 32.9 µM) | CCOC(=O)c1sc(NC(=O)c2cc(OC)c(OC)c(OC)c2)nc1C | 12% | 24.3% | 11.2% | 49% | 35% | 12.5 µg/mL (≈ 32.9 µM) | 4.01% | > 13 mm | 5.59% | inactive | 11.7% | 12.5% | 11.5% | < 10% | 69.1% | 2.51% | 8.82% | MIC (Pseudomonas aeruginosa [7]): 50 µg/mL (≈ 131 µM); zone of inhibition at 1000 µg/mL (Pseudomonas aeruginosa [9]): > 13 mm; MBC (Staphylococcus aureus [10]): 6.25 µg/mL (≈ 16.4 µM); inhibition of growth at 10 µM (HCC 2998): 42.7%; inhibition of growth at 10 µM (U-251): < 10%; inhibition of growth at 10 µM (IGROV-1): < 10%; zone of inhibition at 1000 µg/mL (Bacillus spizizenii [11]): > 13 mm; inhibition of growth at 10 µM (HCT-15): 5.3%; inhibition of growth at 10 µM (NCI-H522): 32.6%; inhibition of growth at 10 µM (RPMI-8226): 17%; MBC (Pseudomonas aeruginosa [12]): 100 µg/mL (≈ 263 µM); inhibition of growth at 10 µM (A498): 11.4%
3 | 100 µg/mL (≈ 321 µM) | 50 µg/mL (≈ 161 µM) | 50 µg/mL (≈ 161 µM) | CCOC(=O)c1sc(NC(=O)NC2CCCCC2)nc1C | 9.89% | 10.6% | 8.4% | 9.69% | < 10% | 100 µg/mL (≈ 321 µM) | 14.2% | > 13 mm | 8.95% | inactive | 6.76% | 12.7% | 26% | 4.11% | 64.1% | < 10% | < 10% | zone of inhibition at 1000 µg/mL (Pseudomonas aeruginosa [9]): > 13 mm; MBC (Staphylococcus aureus [10]): 50 µg/mL (≈ 161 µM); inhibition of growth at 10 µM (HCC 2998): < 10%; inhibition of growth at 10 µM (U-251): < 10%; inhibition of growth at 10 µM (IGROV-1): 43.7%; zone of inhibition at 1000 µg/mL (Bacillus spizizenii [11]): > 13 mm; inhibition of growth at 10 µM (HCT-15): 14.3%; inhibition of growth at 10 µM (NCI-H522): < 10%; inhibition of growth at 10 µM (RPMI-8226): 4.13%; inhibition of growth at 10 µM (A498): 15.3%

From ChEMBL document CHEMBL3124924, “Bifunctional ethyl 2-amino-4-methylthiazole-5-carboxylate derivatives: synthesis and in vitro biological evaluation as antimicrobial and anticancer agents” (2014)
